Results reported in ChEMBL document CHEMBL5113474, “Triazole-substituted phenylboronic acids as tunable lead inhibitors of KPC-2 antibiotic resistance” (Eur J Med Chem, 2022).
≈ marks a conversion by molar mass, not a printed value.

Key:
Bacteria = experiment: Inhibition of bacterial beta-lactamase KPC-2 expressed in Escherichia coli BL21 (DE3) using nitrocefin as substrate at 1 uM by spectrophotometric analysis relative to control
Method in brief: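 Purified recombinant KPC-2 tested against the chromogenic β-lactam nitrocefin at 1 µM inhibitor. Hydrolysis was followed as the rise in absorbance at 482 nm (ε482 = 17,400 M-1 cm-1). Activity is expressed as percent inhibition relative to an uninhibited control.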

[1] = Inhibition of bacterial beta-lactamase KPC-2 expressed in Escherichia coli BL21 (DE3) using nitrocefin as substrate assessed as inhibition constant by Cheng-Prusoff equation analysis; design: species or system Bacteria
[2] = Cytotoxicity against HEK293 cells assessed as cell viability at 5 to 50 ug/ml incubated for 24 hrs in presence of cefotaxime by MTT assay relative to control; settings: human, at 5 to 50 µg/mL
[3] = Cytotoxicity against HEK293 cells assessed as cell viability at 5 to 50 ug/ml incubated for 24 hrs by MTT assay relative to control; settings: human, at 5 to 50 µg/mL
Escherichia coli [4] = format: functional, BL21 (DE3); settings: time 16-18 hrs
Escherichia coli [5] = experiment: microbe, parasite or virus in culture; format: functional; settings: BL21 (DE3), dose 50 µg/ml, time 16-20 hrs
Escherichia coli [6] = experiment: microbe, parasite or virus in culture; format: functional; settings: BL21 (DE3), dose 50 µg/ml, time 16-20 hrs; remark: listed apart in the source
Escherichia coli [7] = experiment: microbe, parasite or virus in culture; format: functional; settings: BL21 (DE3), dose 5 µg/ml, time 16-20 hrs
Escherichia coli [8] = experiment: microbe, parasite or virus in culture; format: functional; settings: BL21 (DE3), dose 5 µg/ml, time 16-20 hrs; remark: listed apart in the source
Escherichia coli [9] = experiment: Antibacterial activity against Escherichia coli NCTC10418; format: functional
physchem = settings: 0.1 M phosphate buffer, pH 4.3

Structure (SMILES): OB(O)c1cccc(-n2cc(C3CC3)nn2)c1
- inhibition (Bacteria): 47%
- Ki [1]: 440 nM
- viability at 24 h [2]: > 80%
- viability at 24 h [3]: > 80%
- inhibition zone (IZ) (Escherichia coli [4]): 31.5 mm

Structure (SMILES): O=C(Nc1cccc(B(O)O)c1)c1ccccc1
- inhibition (Bacteria): 40%
- viability at 24 h [2]: > 80%
- viability at 24 h [3]: > 80%
- inhibition zone (IZ) (Escherichia coli [4]): 25.2 mm

Structure (SMILES): OB(O)c1ccc(Cn2cc(-c3ccccc3)nn2)cc1
- inhibition (Bacteria): 55%
- Ki [1]: 323 nM
- viability at 24 h [2]: > 80%
- viability at 24 h [3]: > 80%
- inhibition zone (IZ) (Escherichia coli [4]): 25.5 mm

Structure (SMILES): OB(O)c1cccc(-n2cc(-c3cccs3)nn2)c1
- inhibition (Bacteria): 20%
- Ki [1]: 710 nM
- viability at 24 h [2]: > 80%
- viability at 24 h [3]: > 80%
- inhibition zone (IZ) (Escherichia coli [4]): 31.8 mm

Structure (SMILES): Nc1cc(F)c(F)c(B(O)O)c1
- inhibition zone (IZ) (Escherichia coli [4]): 25.5 mm

Structure (SMILES): COc1ccc(-c2cn(Cc3cccc(B(O)O)c3)nn2)cc1
- inhibition (Bacteria): 7%
- Ki [1]: 860 nM
- viability at 24 h [2]: > 80%
- viability at 24 h [3]: > 80%
- inhibition zone (IZ) (Escherichia coli [4]): 25.6 mm

Structure (SMILES): OB(O)c1cccc(Cn2cc(-c3cccnc3)nn2)c1
- inhibition (Bacteria): 54%
- Ki [1]: 480 nM
- viability at 24 h [2]: > 80%
- viability at 24 h [3]: > 80%
- inhibition zone (IZ) (Escherichia coli [4]): 25.9 mm

Structure (SMILES): O=C(O)c1cn(Cc2cccc(B(O)O)c2)nn1
- MIC (Escherichia coli [5]): 2 µg/mL (≈ 8.1 µM)
- MIC (Escherichia coli [6]): 0.12 µg/mL (≈ 0.486 µM)
- inhibition (Bacteria): 10%
- MIC (Escherichia coli [7]): 2 µg/mL (≈ 8.1 µM)
- MIC (Escherichia coli [8]): 4 µg/mL (≈ 16.2 µM)
- Ki [1]: 1020 nM
- MIC (Escherichia coli [9]): > 64 µg/mL
- viability at 24 h [2]: > 80%
- viability at 24 h [3]: > 80%
- inhibition zone (IZ) (Escherichia coli [4]): 21.4 mm

Structure (SMILES): [N-]=[N+]=NCc1ccc(F)c(B(O)O)c1
- MIC (Escherichia coli [5]): ≤ 0.06 µg/mL
- pKa at 100 µM (physchem): 7.22
- MIC (Escherichia coli [6]): ≤ 0.06 µg/mL
- inhibition (Bacteria): 40%
- MIC (Escherichia coli [7]): ≤ 0.06 µg/mL
- MIC (Escherichia coli [8]): 0.5 µg/mL (≈ 2.56 µM)
- Ki [1]: 410 nM
- MIC (Escherichia coli [9]): > 64 µg/mL
- inhibition zone (IZ) (Escherichia coli [4]): 29 mm

Structure (SMILES): O=[N+]([O-])c1cc(B(O)O)c(F)cc1F
- pKa at 100 µM (physchem): 5.98
- inhibition zone (IZ) (Escherichia coli [4]): 29.3 mm

Structure (SMILES): OB(O)c1ccc(Cn2cc(-c3ccccn3)nn2)cc1
- inhibition (Bacteria): 47%
- viability at 24 h [2]: > 80%
- viability at 24 h [3]: > 80%
- inhibition zone (IZ) (Escherichia coli [4]): 27.4 mm

Structure (SMILES): OB(O)c1ccc(Cn2cc(-c3ccsc3)nn2)cc1
- inhibition (Bacteria): 53%
- Ki [1]: 219 nM
- viability at 24 h [2]: > 80%
- viability at 24 h [3]: > 80%
- inhibition zone (IZ) (Escherichia coli [4]): 27.6 mm

Structure (SMILES): OB(O)c1cccc(Cn2cc(-c3ccccc3)nn2)c1
- inhibition (Bacteria): 69%
- Ki [1]: 166 nM
- viability at 24 h [2]: > 80%
- viability at 24 h [3]: > 80%
- inhibition zone (IZ) (Escherichia coli [4]): 29.6 mm

Structure (SMILES): O=C(Nc1cccc(B(O)O)c1)c1ccsc1
- MIC (Escherichia coli [5]): 2 µg/mL (≈ 8.09 µM)
- MIC (Escherichia coli [6]): 0.12 µg/mL (≈ 0.486 µM)
- inhibition (Bacteria): 28%
- MIC (Escherichia coli [7]): 0.12 µg/mL (≈ 0.486 µM)
- MIC (Escherichia coli [8]): 4 µg/mL (≈ 16.2 µM)
- Ki [1]: 870 nM
- MIC (Escherichia coli [9]): > 64 µg/mL
- viability at 24 h [2]: > 80%
- viability at 24 h [3]: > 80%
- inhibition zone (IZ) (Escherichia coli [4]): 29 mm

Structure (SMILES): OB(O)c1ccc(Cn2cc(-c3cccs3)nn2)cc1
- inhibition (Bacteria): 45%
- Ki [1]: 275 nM
- inhibition zone (IZ) (Escherichia coli [4]): 27.5 mm

Structure (SMILES): OB(O)c1cccc(Cn2cc(-c3ccccn3)nn2)c1
- inhibition (Bacteria): 61%
- inhibition zone (IZ) (Escherichia coli [4]): 25.9 mm

Structure (SMILES): O=C(Nc1cccc(B(O)O)c1)c1cc2ccccc2s1
- inhibition (Bacteria): 8.6%
- viability at 24 h [2]: > 80%
- viability at 24 h [3]: > 80%
- inhibition zone (IZ) (Escherichia coli [4]): 28.4 mm

Structure (SMILES): COc1ccc(B(O)O)c(-n2cccn2)c1
- inhibition zone (IZ) (Escherichia coli [4]): 21.7 mm

Structure (SMILES): OB(O)c1cccc(-n2cc(-c3ccccc3)nn2)c1
- inhibition (Bacteria): 18%
- inhibition zone (IZ) (Escherichia coli [4]): 26.2 mm

Structure (SMILES): CC(C)(C)c1cn(-c2cccc(B(O)O)c2)nn1
- inhibition (Bacteria): 14%
- Ki [1]: 660 nM
- inhibition zone (IZ) (Escherichia coli [4]): 32.7 mm

Structure (SMILES): OB(O)c1ccc(-c2ccccc2)cc1 [BIPHENYLBORONIC ACID]
- inhibition zone (IZ) (Escherichia coli [4]): 32.2 mm

Structure (SMILES): COc1ccc(-c2cn(Cc3ccc(B(O)O)cc3)nn2)cc1
- inhibition (Bacteria): 59%
- Ki [1]: 227 nM
- inhibition zone (IZ) (Escherichia coli [4]): 22.6 mm

Structure (SMILES): OB(O)c1cccc(-c2ccccc2)c1
- inhibition zone (IZ) (Escherichia coli [4]): 29.7 mm

Structure (SMILES): Nc1cc(B(O)O)cc([N+](=O)[O-])c1
- inhibition zone (IZ) (Escherichia coli [4]): 26.9 mm

Structure (SMILES): O=C(Nc1cccc(B(O)O)c1)c1ccc2sccc2c1
- inhibition (Bacteria): 10.2%
- inhibition zone (IZ) (Escherichia coli [4]): 26.1 mm

Structure (SMILES): [N-]=[N+]=NCc1cccc(B(O)O)c1
- inhibition (Bacteria): 30%
- MIC (Escherichia coli [7]): ≤ 0.06 µg/mL
- MIC (Escherichia coli [8]): 0.12 µg/mL (≈ 0.678 µM)
- Ki [1]: 830 nM
- MIC (Escherichia coli [9]): > 64 µg/mL
- viability at 24 h [2]: > 80%
- viability at 24 h [3]: > 80%
- inhibition zone (IZ) (Escherichia coli [4]): 30 mm

Structure (SMILES): [N-]=[N+]=NCc1ccc(B(O)O)cc1
- Ki [1]: 493 nM
- viability at 24 h [2]: > 80%
- viability at 24 h [3]: > 80%

Structure (SMILES): CCOC(=O)c1cn(Cc2cccc(B(O)O)c2)nn1
- inhibition (Bacteria): 7%
- Ki [1]: 900 nM
- inhibition zone (IZ) (Escherichia coli [4]): 31.8 mm

Structure (SMILES): O=C(O)c1cn(-c2cccc(B(O)O)c2)nn1
- inhibition (Bacteria): 0.3%
- viability at 24 h [2]: > 80%
- viability at 24 h [3]: > 80%
- inhibition zone (IZ) (Escherichia coli [4]): 32.9 mm

Structure (SMILES): CCC(=O)Nc1cccc(B(O)O)c1
- inhibition (Bacteria): 16%
- viability at 24 h [2]: > 80%
- viability at 24 h [3]: > 80%
- inhibition zone (IZ) (Escherichia coli [4]): 25.2 mm

Structure (SMILES): OB(O)c1cccc(Cn2cc(-c3ccsc3)nn2)c1
- MIC (Escherichia coli [5]): ≤ 0.06 µg/mL
- inhibition (Bacteria): 92%
- MIC (Escherichia coli [7]): ≤ 0.06 µg/mL
- MIC (Escherichia coli [8]): ≤ 0.06 µg/mL
- Ki [1]: 32 nM
- MIC (Escherichia coli [9]): > 64 µg/mL
- inhibition zone (IZ) (Escherichia coli [4]): 32 mm

Structure (SMILES): CCC1CC(=O)CCN1c1ccccc1B(O)O (stereo not given)
- inhibition zone (IZ) (Escherichia coli [4]): 18.7 mm

Structure (SMILES): NCc1ccc(F)c(B(O)O)c1
- inhibition zone (IZ) (Escherichia coli [4]): 19.9 mm

Structure (SMILES): O=C(Nc1cccc(B(O)O)c1)c1cccs1
- inhibition (Bacteria): 2%
- Ki [1]: 2900 nM
- viability at 24 h [2]: > 80%
- viability at 24 h [3]: > 80%
- inhibition zone (IZ) (Escherichia coli [4]): 26 mm

Structure (SMILES): [N-]=[N+]=Nc1cc(F)c(F)c(B(O)O)c1
- pKa at 100 µM (physchem): 6.04
- Ki [1]: 27200 nM
- inhibition zone (IZ) (Escherichia coli [4]): 16.8 mm

Structure (SMILES): O=[N+]([O-])c1cc(NCc2ccccc2)cc(B(O)O)c1
- inhibition zone (IZ) (Escherichia coli [4]): 20.9 mm

Structure (SMILES): OB(O)c1ccc(Cn2cc(-c3cccnc3)nn2)cc1
- inhibition (Bacteria): 59%
- inhibition zone (IZ) (Escherichia coli [4]): 23.7 mm

Structure (SMILES): OB(O)c1cccc(Cn2cc(Cc3ccccc3)nn2)c1
- inhibition (Bacteria): 48%
- inhibition zone (IZ) (Escherichia coli [4]): 23.6 mm

Structure (SMILES): CC(C)(C)c1cn(Cc2cccc(B(O)O)c2)nn1
- MIC (Escherichia coli [5]): 0.5 µg/mL (≈ 1.93 µM)
- MIC (Escherichia coli [6]): 0.12 µg/mL (≈ 0.463 µM)
- inhibition (Bacteria): 50%
- Ki [1]: 280 nM
- MIC (Escherichia coli [9]): > 64 µg/mL
- inhibition zone (IZ) (Escherichia coli [4]): 33.5 mm

Structure (SMILES): COc1ccc(-c2cn(-c3cccc(B(O)O)c3)nn2)cc1
- inhibition (Bacteria): 5.9%
- inhibition zone (IZ) (Escherichia coli [4]): 30.1 mm

Structure (SMILES): OB(O)c1cccc(Cn2cc(-c3cccs3)nn2)c1
- MIC (Escherichia coli [5]): ≤ 0.06 µg/mL
- inhibition (Bacteria): 85%
- MIC (Escherichia coli [7]): ≤ 0.06 µg/mL
- MIC (Escherichia coli [8]): ≤ 0.06 µg/mL
- Ki [1]: 67 nM
- MIC (Escherichia coli [9]): > 64 µg/mL
- viability at 24 h [2]: > 80%
- viability at 24 h [3]: > 80%
- inhibition zone (IZ) (Escherichia coli [4]): 33.7 mm

Structure (SMILES): CCOC(=O)c1cn(-c2cccc(B(O)O)c2)nn1
- MIC (Escherichia coli [5]): 2 µg/mL (≈ 7.66 µM)
- MIC (Escherichia coli [6]): 1 µg/mL (≈ 3.83 µM)
- inhibition (Bacteria): 25%
- MIC (Escherichia coli [9]): > 64 µg/mL
- viability at 24 h [2]: > 80%
- viability at 24 h [3]: > 80%
- inhibition zone (IZ) (Escherichia coli [4]): 30 mm

Structure (SMILES): OB(O)c1cccc(Cn2cc(C3CC3)nn2)c1
- inhibition (Bacteria): 30%
- Ki [1]: 515 nM
- inhibition zone (IZ) (Escherichia coli [4]): 30.9 mm

Structure (SMILES): Cc1ccc(F)c(B(O)O)c1
- inhibition zone (IZ) (Escherichia coli [4]): 29.6 mm
